Shown are actives, neighbours in structure and some others; about 2.1% of the full set was active somewhere.
Thrombin inh = thrombin (human) inhibition. P00734. alpha-thrombin, Boc-VPR-AMC fluorogenic substrate cleavage. inhibition, % at 5 µM. 0.26% of 220,000 active. AID 1046;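 active means inhibition at or above 40%; inactive means inhibition below 40%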;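 further: 0% = enzyme with no compound and 100% = wells without enzyme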
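Material: Human alpha-thrombin protein | Buffer or medium: pH 7.5 Tris-saline with Tween 20 | Reagent: Boc-VPR-AMC substrate, 15 µM final | Schedule: Reaction at ambient temperature | Detection: AMC fluorescence at 355 nm excitation and 460 nm emission | Evaluation: Percent inhibition scaled between no-compound controls and no-enzyme blanks | Controls: no-compound enzyme wells and no-enzyme blanks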
PGE2 EP2 inh = inhibitors of human EP2 prostaglandin E2 receptor. 0.52% of 260,000 active. inhibition, % at 25 µM. P43116. C6 glioma cells expressing human EP2, cAMP TR-FRET; cells stimulated with saturating PGE2;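 active means percent inhibition above 40 after rounding to a whole number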;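 further: rat C6 glioma host cells with rolipram phosphodiesterase inhibitor present; the protocol text gives 20 µM as final concentration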
hK5 inh = blocks human kallikrein 5 protease activity; Q9Y337; recombinant hK5, fluorogenic AMC substrate cleavage; inhibition, % at 5 µM; 0.59% of 210,000 active; AID 873;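 active means inhibition of 40% or more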;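 further: 0% = enzyme controls without compound and 100% = no-enzyme blanks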
EP2 modulator = modulators of human EP2 prostaglandin E2 receptor; EP2-expressing cells, cAMP HTRF FRET, PGE2 co-stimulation; induction, % at 25 µM; 0.83% of 260,000 active; AID 940; P43116;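 active means compounds whose cAMP rise, as percent of the full-agonist control response, exceeds 60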;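 further: rat C6 glioma line stably carrying human EP2 under a CMV promoter; the protocol text gives 20 µM as final concentration; 100% = response of wells given 1 µM PGE2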
FXIa inh 1536 = blocks human coagulation factor XIa protease activity; purified FXIa, Boc-Glu-Ala-Arg-AMC fluorogenic substrate; 0.14% of 220,000 active; inhibition, % at 5 µM;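 active means inhibition of at least 40%; inactive means inhibition below 40%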;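 further: fluorescence of freed AMC excited at 355 nm; 0% = enzyme without compound and 100% = no enzyme blank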
Target sequence (P03951 19-387 limits assumed): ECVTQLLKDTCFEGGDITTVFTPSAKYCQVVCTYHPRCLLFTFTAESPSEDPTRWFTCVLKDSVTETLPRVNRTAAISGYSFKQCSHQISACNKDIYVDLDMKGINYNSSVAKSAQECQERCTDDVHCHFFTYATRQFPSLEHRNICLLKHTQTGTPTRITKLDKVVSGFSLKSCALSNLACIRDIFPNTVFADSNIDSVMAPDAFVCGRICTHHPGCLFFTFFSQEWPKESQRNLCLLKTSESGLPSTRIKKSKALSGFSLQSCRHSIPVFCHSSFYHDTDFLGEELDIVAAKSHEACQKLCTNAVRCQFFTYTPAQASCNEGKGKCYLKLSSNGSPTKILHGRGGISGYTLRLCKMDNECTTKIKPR
Target sequence (P03951 388-625 limits assumed): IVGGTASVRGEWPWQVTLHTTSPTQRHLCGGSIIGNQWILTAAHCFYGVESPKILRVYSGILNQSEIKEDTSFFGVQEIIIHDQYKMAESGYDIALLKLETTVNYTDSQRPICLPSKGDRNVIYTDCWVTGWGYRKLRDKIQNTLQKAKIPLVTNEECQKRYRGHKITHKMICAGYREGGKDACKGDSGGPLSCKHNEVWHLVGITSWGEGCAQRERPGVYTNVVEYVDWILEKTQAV
FXIIa inh 1536 = factor XIIa (human) inhibition | purified FXIIa, Boc-QGR-AMC fluorogenic substrate, 2 h | AID 800 | inhibition, % at 5 µM | 0.3% of 220,000 active; in the data active means inhibition above about 40%;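 further: 0% = enzyme with no compound and 100% = blank without enzyme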
Active calls of the source: *; x = not tested or not shown.

SMILES | Thrombin inh | PGE2 EP2 inh | hK5 inh | EP2 modulator | FXIa inh 1536 | FXIIa inh 1536
Cc1ccc(NC(=O)CCn2cccc2)cc1C | 32 | 6 | 32 | 11 | 14 | 43*
CSc1ccc(NC(=O)Nc2cccn(Cc3ccccc3)c2=O)cc1 | -11 | 6 | 66* | 16 | -4 | 3
CCc1cc2cc3c(cc2nc1SCC(=O)NCc1ccccc1)OCO3 | x | 17 | x | 81* | x | x
Cc1cc2cc(C(c3nnnn3C3CCCCC3)N3CCc4ccccc43)c(=O)[nH]c2cc1C (stereo not given) | x | 13 | x | 76* | x | x
CC(=O)COC(=O)c1cc(-c2ccccc2)nc2ccc(Br)cc12 | x | 25 | x | 68* | x | x
CCCOc1cccc(C(=O)N(Cc2ccco2)C2CCS(=O)(=O)C2)c1 (stereo not given) | 57* | 0 | 22 | 10 | 9 | 15
CCCC(=O)N1c2cc(C)ccc2-c2c(ssc2=S)C1(C)C | x | 7 | x | 67* | x | x
Cc1ccc(Oc2ccc(Cl)cc2NC(=O)c2cnccn2)cc1 | 4 | 7 | -9 | 54 | 2 | 9
Cc1onc(-c2ccccc2)c1C(=O)N[C@@H]1C(=O)N2[C@@H]1SC(C)(C)[C@@H]2C(=O)O | x | x | -3 | 26 | 0 | 1
O=C1NN(c2ccc(Cl)cc2)C(=O)/C1=C/c1cccs1 | x | 10 | x | -111 | x | x
Cc1cccc(NC(=O)CSCc2c(C)noc2C)c1C | 0 | 8 | 8 | 14 | 35 | 56*
Cc1c(C(=O)c2ccc(Cl)c(Cl)c2)cnc2cc3c(cc12)OCO3 | -3 | 4 | -7 | -60 | 4 | 8
c1ccc(CN2COc3c(ccc4c5c(ccc34)CN(Cc3ccccc3)CO5)C2)cc1 | x | 42* | x | 13 | x | x
CCOC(=O)Nc1c(O)ccc2oc(C)c(-c3ccccc3)c12 | 20 | 11 | 84* | -8 | 7 | 20
Cc1nc2cc(NCc3nc4ccccc4n3Cc3ccccc3)ccc2n1C | 1 | x | -13 | -8 | 19 | 21
O=[N+]([O-])c1ccc(NN=C2c3ccccc3Cc3ccccc32)c([N+](=O)[O-])c1 | x | 44* | x | 24 | x | x
CCCc1cc(C(=O)OC)c(NC(=O)OCC)s1 | 0 | 1 | -28 | 63* | 25 | 17
CS(=O)(=O)N1CCc2cc(C(=O)Nc3ccccc3F)ccc21 | x | 7 | x | -27 | x | x
COC(=O)c1nnn(-c2ccccc2)c1N | -7 | 5 | -3 | -4 | -7 | -3
CCCC(c1nnnn1Cc1ccco1)N(Cc1cc2cc(C)cc(C)c2[nH]c1=O)CC1CCCO1 (stereo not given) | x | 10 | x | -3 | x | x
CCOC(=O)c1cc(NC(=O)c2ccoc2C)cc(C(=O)OCC)c1 | -1 | 7 | 9 | 38 | -1 | 15
Cc1nc2ccccc2c(=O)n1NC(=O)c1cc(Br)ccc1Cl | 51* | 1 | 43* | 5 | 47* | 22
CCOC(=O)/C(C)=C1\NC(C)(C)Cc2ccccc21 | -2 | 9 | 40 | 0 | 5 | 65*
COc1ccc(-c2cc3nccc(C4CCN(C(=O)OC(C)(C)C)CC4)n3n2)cc1OC | x | x | x | 80* | x | x
O=C(O)c1cc(-c2ccc3c(c2)OCO3)nc2ccccc12 | 2 | 17 | -6 | 5 | 9 | 15
SMILES | Thrombin inh | PGE2 EP2 inh | hK5 inh | EP2 modulator | FXIa inh 1536 | FXIIa inh 1536
Cc1c(/C(O)=C2/C(=O)C(=O)N(CCN3CCOCC3)C2c2cccs2)cnn1-c1ccccc1 (stereo not given) | 22 | 15 | 32 | 15 | 10 | 105*
CCS(=O)(=O)N1CCCC(c2nc(-c3cccc(OC)c3)no2)C1 (stereo not given) | 15 | 10 | 40* | 6 | 5 | 19
COc1cccc(NC(C)(C)c2nnnn2-c2c(C)cccc2C)c1 | 1 | 10 | 29 | 9 | 44* | 66*
Cc1ccccc1CN1CCc2c(nc(N3CC(C)OC(C)C3)[nH]c2=O)C1 (stereo not given) | x | x | x | -23 | x | x
CCOC(=O)c1ccccc1NC(=O)CSc1nc2ccccc2o1 | -1 | 4 | -14 | 61* | -12 | -9
Cc1ccc(C)c(C2=CSC3=NCCN23)c1 | 12 | 12 | 80* | 1 | 6 | 18
COc1cc(-c2nc3cnccn3c2NCc2ccc(F)cc2)ccc1O | x | 6 | x | -64 | x | x
Cc1cc(Cl)ccc1Nc1sc(C(=O)c2cc3cc(Cl)ccc3o2)c(N)c1C#N | x | 51* | x | -16 | x | x
C=CCN1C(=O)/C(=C/c2ccc(OCC(=O)O)cc2)S/C1=N/c1nccs1 | 1 | 9 | -18 | 35 | 11 | 11
CCc1cc2cc3c(cc2nc1SCC(=O)NCc1ccc(OC)cc1)OCCO3 | x | 17 | x | 38 | x | x
COc1cccc(Nc2ccc(Nc3cccc(OC)c3)nn2)c1 | 15 | 3 | 53* | -6 | 9 | 7
CCC/S(C)=N/S(=O)(=O)c1ccc(C)cc1 (stereo not given) | 10 | 3 | 48* | 19 | 38 | 11

Assay outcomes from PubChem BioAssay.
